# Active and inactive are the calls of the source. The calls are words filed in the database; no cut-off is given here.
# Assays:
# [1] = Displacement of [3H]epibatidine from rat cerebral cortex membrane alpha4beta2* nAChR pretreated for 5 mins followed by [3H]epibatidine addition after overnight incubation by beta counter
# How it was run: (§1)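 Competition binding using [3H]epibatidine for rat cortex α4β2* and human α3β4 from transfected cells, and [125I]α-bungarotoxin for rat hippocampus α7*. Kd from three saturation experiments and Ki from three competition experiments. Fitted by nonlinear least squares (LIGAND) with an F test.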
# [2] = target: T1, Neuronal acetylcholine receptor; alpha3/beta4 (Homo sapiens, UniProt P30926+P32297); assay: Displacement of [3H]epibatidine from human alpha3beta4 nAChR expressed in HEK293 cells pretreated for 5 mins followed by [3H]epibatidine addition after overnight incubation by beta counter; type: cell-based; how it was run: as §1
# [3] = Displacement of [125I]alpha-bungarotoxin from rat hippocampus membrane alpha7* nAChR pretreated for 5 mins followed by [125I]alpha-bungarotoxin addition after overnight incubation by gamma counter; how it was run: as §1
# Rattus norvegicus = species: Rattus norvegicus; assay: Selectivity ratio of Ki for displacement of [125I]alpha-bungarotoxin from rat hippocampus membrane alpha7* nAChR to Ki for displacement of [3H]epibatidine from rat cerebral cortex membrane alpha4beta2* nAChR
# How it was run: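 Ki for rat hippocampal α7* ([125I]α-bungarotoxin competition) divided by Ki for rat cortical α4β2* ([3H]epibatidine competition). Each Ki comes from three competition experiments analysed by nonlinear least squares.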
# [4] = Selectivity ratio of Ki for displacement of [3H]epibatidine from human alpha3beta4 nAChR expressed in HEK293 cells to Ki for displacement of [3H]epibatidine from rat cerebral cortex membrane alpha4beta2* nAChR; type: cell-based
# How it was run: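 [3H]-epibatidine competition binding on native rat cerebral cortex membranes (α4β2*) and on membranes of HEK cells transiently transfected with human α3β4. Kd and Ki came from three saturation and three competition experiments each, fitted by nonlinear least squares (LIGAND) with F test. The ratio is α3β4 Ki divided by α4β2 Ki.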
# [5] = target: Neuronal acetylcholine receptor; alpha4/beta2 (Rattus norvegicus, UniProt P09483+P12390); assay: Displacement of [3H](-)cytisine from rat whole brain alpha4beta2 nAChR
# [6] = target: T2, Neuronal acetylcholine receptor; alpha4/beta2 (Homo sapiens, UniProt P17787+P43681); assay: Partial agonist activity at human alpha4beta2 nAChR expressed in GH4CL cells by whole-cell patch clamp method relative to acetylcholine; type: cell-based
# How it was run: (§2)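 Human receptor transiently transfected into GH4C1 pituitary cells. Agonist concentrations applied in sequence. Peak currents normalized to the 1 mM ACh response on the same cell. Fitted to a Hill equation, I = Imax([C]^nH/(EC50^nH+[C]^nH)), to give EC50, Imax and Hill coefficient.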
# [7] = target: T2, Neuronal acetylcholine receptor; alpha4/beta2; assay: Partial agonist activity at human alpha4beta2 nAChR expressed in GH4CL cells by whole-cell patch clamp method; type: cell-based; how it was run: as §2
# [8] = target: T1, Neuronal acetylcholine receptor; alpha3/beta4; assay: Antagonist activity at human alpha3beta4 nAChR expressed in GH4CL cells by whole-cell patch clamp method; type: cell-based
# [9] = target: T2, Neuronal acetylcholine receptor; alpha4/beta2; assay: Antagonist activity at human alpha4beta2 nAChR expressed in GH4CL cells by whole-cell patch clamp method; type: cell-based
# [10] = target: T1, Neuronal acetylcholine receptor; alpha3/beta4; assay: Partial agonist activity at human alpha3beta4 nAChR expressed in GH4CL cells by whole-cell patch clamp method; type: cell-based; how it was run: as §2
# T1 sequence (P30926 whole entry): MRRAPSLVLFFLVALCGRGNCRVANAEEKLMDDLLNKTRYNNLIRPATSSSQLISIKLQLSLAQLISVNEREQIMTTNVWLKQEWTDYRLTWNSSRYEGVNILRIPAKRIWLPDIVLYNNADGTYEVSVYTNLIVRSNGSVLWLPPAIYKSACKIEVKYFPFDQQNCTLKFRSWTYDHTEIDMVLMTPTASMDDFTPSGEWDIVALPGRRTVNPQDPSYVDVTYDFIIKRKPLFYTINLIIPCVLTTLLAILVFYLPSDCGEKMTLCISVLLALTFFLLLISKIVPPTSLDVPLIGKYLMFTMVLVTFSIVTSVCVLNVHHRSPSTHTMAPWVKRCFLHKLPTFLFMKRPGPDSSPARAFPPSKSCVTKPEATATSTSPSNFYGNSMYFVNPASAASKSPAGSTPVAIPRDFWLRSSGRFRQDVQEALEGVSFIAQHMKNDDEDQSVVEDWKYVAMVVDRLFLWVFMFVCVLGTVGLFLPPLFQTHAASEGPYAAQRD
# T1 sequence (P32297 whole entry): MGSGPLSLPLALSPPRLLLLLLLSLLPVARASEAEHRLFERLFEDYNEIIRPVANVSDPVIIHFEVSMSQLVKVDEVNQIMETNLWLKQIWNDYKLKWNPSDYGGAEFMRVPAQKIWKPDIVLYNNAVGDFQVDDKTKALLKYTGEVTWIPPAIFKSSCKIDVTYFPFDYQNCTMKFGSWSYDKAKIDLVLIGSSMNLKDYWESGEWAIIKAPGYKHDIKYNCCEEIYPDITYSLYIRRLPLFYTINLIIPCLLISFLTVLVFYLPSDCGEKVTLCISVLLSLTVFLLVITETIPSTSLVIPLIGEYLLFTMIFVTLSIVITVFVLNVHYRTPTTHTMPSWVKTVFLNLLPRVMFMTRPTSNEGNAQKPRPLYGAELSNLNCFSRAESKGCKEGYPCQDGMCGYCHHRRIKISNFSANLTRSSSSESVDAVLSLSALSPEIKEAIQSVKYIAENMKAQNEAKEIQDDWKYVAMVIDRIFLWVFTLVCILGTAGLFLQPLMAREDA
# T2 sequence (P17787 whole entry): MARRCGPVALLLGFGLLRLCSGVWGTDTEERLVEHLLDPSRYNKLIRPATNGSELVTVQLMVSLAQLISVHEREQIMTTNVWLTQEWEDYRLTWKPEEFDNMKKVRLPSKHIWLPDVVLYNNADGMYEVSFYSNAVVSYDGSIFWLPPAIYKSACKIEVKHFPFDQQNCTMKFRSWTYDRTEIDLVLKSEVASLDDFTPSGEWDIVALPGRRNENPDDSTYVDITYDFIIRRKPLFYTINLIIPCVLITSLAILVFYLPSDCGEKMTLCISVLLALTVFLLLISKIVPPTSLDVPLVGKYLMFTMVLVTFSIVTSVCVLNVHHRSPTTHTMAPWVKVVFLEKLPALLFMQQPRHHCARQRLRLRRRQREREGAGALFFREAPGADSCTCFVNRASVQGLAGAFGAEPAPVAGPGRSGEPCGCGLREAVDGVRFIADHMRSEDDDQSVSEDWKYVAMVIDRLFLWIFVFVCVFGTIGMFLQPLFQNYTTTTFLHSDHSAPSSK
# T2 sequence (P43681 whole entry): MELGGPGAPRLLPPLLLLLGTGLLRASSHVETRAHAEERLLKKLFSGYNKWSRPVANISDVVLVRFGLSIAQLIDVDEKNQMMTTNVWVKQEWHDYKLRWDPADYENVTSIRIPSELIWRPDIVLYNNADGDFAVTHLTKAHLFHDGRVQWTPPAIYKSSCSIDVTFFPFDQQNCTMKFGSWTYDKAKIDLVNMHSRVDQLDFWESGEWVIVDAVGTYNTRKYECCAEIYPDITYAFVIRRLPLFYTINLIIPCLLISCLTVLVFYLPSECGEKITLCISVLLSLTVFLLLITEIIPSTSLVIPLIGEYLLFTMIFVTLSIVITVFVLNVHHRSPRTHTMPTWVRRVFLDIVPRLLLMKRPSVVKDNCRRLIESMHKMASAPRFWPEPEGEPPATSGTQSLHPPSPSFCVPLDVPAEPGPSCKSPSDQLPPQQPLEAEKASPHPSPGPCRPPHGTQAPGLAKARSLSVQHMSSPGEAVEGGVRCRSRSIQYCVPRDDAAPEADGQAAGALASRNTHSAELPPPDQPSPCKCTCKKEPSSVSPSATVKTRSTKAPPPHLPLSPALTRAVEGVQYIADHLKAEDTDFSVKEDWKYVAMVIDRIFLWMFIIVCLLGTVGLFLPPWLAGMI
# Sequence of Neuronal acetylcholine receptor; alpha4/beta2 (Rattus norvegicus, UniProt P09483+P12390) (P09483 whole entry): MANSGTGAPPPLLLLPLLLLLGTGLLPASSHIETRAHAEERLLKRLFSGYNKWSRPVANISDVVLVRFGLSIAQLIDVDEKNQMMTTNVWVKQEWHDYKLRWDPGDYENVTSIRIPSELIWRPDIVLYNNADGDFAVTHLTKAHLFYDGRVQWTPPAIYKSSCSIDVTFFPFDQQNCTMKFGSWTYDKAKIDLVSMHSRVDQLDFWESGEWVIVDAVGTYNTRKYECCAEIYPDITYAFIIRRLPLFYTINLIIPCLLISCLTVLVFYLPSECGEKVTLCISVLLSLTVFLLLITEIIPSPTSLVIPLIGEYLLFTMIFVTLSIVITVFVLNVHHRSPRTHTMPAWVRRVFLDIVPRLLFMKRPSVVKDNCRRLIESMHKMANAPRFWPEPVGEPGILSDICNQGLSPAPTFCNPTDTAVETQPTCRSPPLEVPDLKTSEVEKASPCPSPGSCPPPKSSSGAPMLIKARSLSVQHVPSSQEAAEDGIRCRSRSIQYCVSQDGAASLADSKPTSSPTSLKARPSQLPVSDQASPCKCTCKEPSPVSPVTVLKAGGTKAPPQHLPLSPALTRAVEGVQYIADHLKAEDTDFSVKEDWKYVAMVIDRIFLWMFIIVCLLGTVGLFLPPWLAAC
# Sequence of Neuronal acetylcholine receptor; alpha4/beta2 (Rattus norvegicus, UniProt P09483+P12390) (P12390 whole entry): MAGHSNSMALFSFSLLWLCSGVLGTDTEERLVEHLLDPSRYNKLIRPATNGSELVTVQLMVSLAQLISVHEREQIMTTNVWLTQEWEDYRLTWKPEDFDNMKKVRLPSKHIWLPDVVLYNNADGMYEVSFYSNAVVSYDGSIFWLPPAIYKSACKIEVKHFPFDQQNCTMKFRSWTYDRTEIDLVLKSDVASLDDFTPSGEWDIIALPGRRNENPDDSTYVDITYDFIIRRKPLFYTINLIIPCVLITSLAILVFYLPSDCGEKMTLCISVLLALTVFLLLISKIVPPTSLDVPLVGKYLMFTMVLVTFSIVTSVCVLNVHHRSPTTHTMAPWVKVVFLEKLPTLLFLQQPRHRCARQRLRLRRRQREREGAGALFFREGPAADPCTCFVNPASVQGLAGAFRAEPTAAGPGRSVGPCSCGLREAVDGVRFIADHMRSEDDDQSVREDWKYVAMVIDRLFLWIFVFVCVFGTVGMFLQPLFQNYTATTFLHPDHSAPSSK
SMILES,Ki [1],Ki [2],Ki [3],Ratio Ki (Rattus norvegicus),Ratio Ki [4],other results
CN1CCC[C@H]1[C@H]1COc2ccncc2O1,3.6 µM,8.9 µM,,,,
CN1CCC[C@H]1[C@H]1COc2ccc(O)cc2O1,0.012 µM,0.31 µM,0.43 µM,36,26,
CN1CCC[C@H]1c1cc2ccccc2o1,,,,,,Ki [5]: 0.16 µM
C[C@@H](Oc1cccc(O)c1)[C@@H]1CCCN1C,0.011 µM,,0.057 µM,5,23,
COc1ccc(O)cc1OC[C@@H]1CCCN1C,0.019 µM,,1.15 µM,60,14,
CN1CCC[C@H]1[C@@H]1COc2ccncc2O1,1.64 µM,5.8 µM,,,,
CN1CCC[C@H]1[C@@H]1COc2ncccc2O1,0.41 µM,16.2 µM,89 µM,215,39,%max [6]: 24.2%; EC50 [7]: 10.1 µM
CN1CCC[C@H]1[C@H]1COc2ncccc2O1,30.4 µM,22 µM,> 10 µM,,,
CN1CCC[C@H]1[C@@H]1COc2ccccc2O1,0.26 µM,1.2 µM,21 µM,81,5,IC50 [8]: 2.78 to 2.8 µM; IC50 [9]: 5.36 to 5.4 µM; Activity [7]: inactive; Activity [10]: inactive
CN1CCC[C@H]1[C@@H]1COc2cccnc2O1,43 µM,,24 µM,,,
CN1CCC[C@H]1[C@H]1COc2ccccc2O1,0.47 µM,8.2 µM,14.6 µM,,,
CN1CCC[C@H]1[C@H]1COc2cccnc2O1,30 µM,,12 µM,,,

# From ChEMBL document CHEMBL4041514, “From pyrrolidinyl-benzodioxane to pyrrolidinyl-pyridodioxanes, or from unselective antagonism to selective partial agonism at α4β2 nicotinic acetylcholine receptor” (Eur J Med Chem, 2017)
